Assay results of several laboratories.
Protocols differ between the studies behind these lines.
HCK: Tyrosine-protein kinase HCK (HCK, Homo sapiens, UniProt P08631)

SMILES	target	observed	action	technique	concentration	endpoint	result
Cc1cc(NC(=O)c2cccc(S(F)(F)(F)(F)F)c2)cc(-n2ccn3nc(-c4cccnc4)cc23)c1	HCK	cell-free assay	–	competition with immobilised ligand	1 µM	remaining binding	98.7%
CN(C)C1CCN(CC#Cc2nn(C3CCCC3)c3nc(NCc4ccccc4)ncc23)C1 (stereo not drawn)	HCK	enzyme activity	inhibitor	FRET	1 µM	inhibition	2%
Cc1sc(C(=O)NC2COC2)cc1-n1cc(NC(=O)Nc2c(F)cccc2Cl)cn1	HCK	enzyme activity	inhibitor	–	10 µM	remaining activity	95%
CNCc1ccccc1-c1csc([C@H](C)Nc2nc(C)nc3cc(OC)c(OC)cc23)c1	HCK	cell-free assay	–	competition with immobilised ligand	1 µM	remaining binding	98%
Cc1ccc(Nc2nccc(N(C)c3ccc4c(C)n(C)nc4c3)n2)cc1S(N)(=O)=O	HCK	enzyme activity	inhibitor	–	0.3 µM	inhibition	21%
CC(C)(C)c1nc2c(s1)c1nc(N)ncc1c1ccc(NS(=O)(=O)c3c(F)cccc3F)c(F)c12	HCK	enzyme activity	inhibitor	radiometric	1 µM	remaining activity	82%
C[C@H](c1ccnc(Nc2nc3ccc(-c4cc(N(C)C)ncn4)cc3[nH]2)c1)N1CCN(C(=O)CC(F)(F)F)CC1	HCK	cell-free assay	–	competition with immobilised ligand	0.1 µM	remaining binding	91%
COc1cc2ncnc(Nc3ccc(F)c(Cl)c3)c2cc1OCCCN1CCOCC1	HCK	cell-free assay	–	–	0.5 µM	remaining signal	73.3%
CNC(=O)c1cc2c(Oc3ccc(NC(=O)C4(C(=O)Nc5ccc(F)cc5)CC4)cc3)ccnc2cc1OC	Tyrosine-protein kinase HCK, phosphorylated (HCK, Homo sapiens, UniProt P08631)	enzyme activity	inhibitor	radiometric	1 µM	inhibition	88%
CCCOc1ccc([C@@H]2[C@@H](C(=O)O)[C@H](c3ccc4c(c3)OCO4)CN2CC(=O)Nc2c(CC)cccc2CC)cc1	HCK	cell-free assay	–	competition with immobilised ligand	1 µM	remaining binding	92%
COc1cc(Cl)c(C(=O)N[C@@H](CN[C@H]2CC[C@@H](N)CC2)Cc2ccc(C#N)cc2)cc1-c1ccc(CN[C@H](C)c2ccc(C)cc2)o1	HCK	enzyme activity	inhibitor	–	1 µM	remaining activity	99%
CN(C(=O)c1ccccc1)c1cc(N(C)c2ccc3c(c2)CCc2ccc(C(=O)NCCN4CCOCC4)cc2C3=O)ccc1F	HCK	cell-free assay	–	competition with immobilised ligand	1 µM	remaining binding	100%
O=C1NC(=O)c2cc(Nc3ccc(F)cc3)c(Nc3ccc(F)cc3)cc21	HCK	cell-free assay	–	–	0.5 µM	remaining signal	88.3%
COc1cc2ncnc(Nc3ccc(Oc4ccccc4)c(C)c3C)c2cc1OC	HCK	enzyme activity	inhibitor	–	1 µM	inhibition	53%
CS(=O)(=O)CCNCc1ccc(-c2ccc3ncnc(Nc4ccc(OCc5cccc(F)c5)c(Cl)c4)c3c2)o1	HCK	cell-free assay	–	–	0.5 µM	remaining signal	86.5%
CCCS(=O)(=O)Nc1ccc(F)c(C(=O)c2c[nH]c3ncc(-c4ccc(Cl)cc4)cc23)c1F	HCK	enzyme activity	inhibitor	–	1 µM	inhibition	< 10%
CNC(=O)c1ccc(Nc2ncc(C(F)(F)F)c(NCc3nccnc3N(C)S(C)(=O)=O)n2)cc1	HCK	cell-free assay	–	competition with immobilised ligand	0.1 µM	remaining binding	100%
CCN(CC)CCNC(=O)c1c(C)[nH]c(/C=C2\C(=O)Nc3ccc(F)cc32)c1C	HCK	enzyme activity	inhibitor	–	10 µM	inhibition	92%
Cc1ccc(NC(=O)c2ccc(CN3CCN(C)CC3)cc2)cc1Nc1nccc(-c2cncc(-c3oncc3C)c2)n1	HCK	enzyme activity	inhibitor	–	0.5 µM	remaining activity	≤ 50%
Cc1ccc(NC(=O)c2ccc(C)c(C(F)(F)F)c2)cc1C#Cc1nn(C2CCC(O)CC2)c2ncnc(N)c12 (stereo not drawn)	HCK	enzyme activity	inhibitor	–	10 µM	remaining activity	-1%
O=C(Nc1cnn(-c2csc(C(=O)NC3COC3)c2)c1)Nc1c(F)cccc1Cl	HCK	enzyme activity	inhibitor	–	5 µM	remaining activity	91.3%
Cc1ccc(C(=O)NCc2ccsc2)cc1C#Cc1cn(C(C)C)c2ncnc(N)c12	HCK	enzyme activity	inhibitor	–	1 µM	activity vs control	4%
O=C1Nc2ccc(Cl)cc2C1=Cc1cc(Cl)c(O)c(Cl)c1	HCK	cell-free assay	–	–	0.5 µM	remaining signal	83.2%
O=C(Nc1cccnn1)N1CC(C/C=C/c2cncc(Oc3ccc(C(F)(F)F)cn3)n2)C1	HCK	cell-free assay	–	competition with immobilised ligand	1 µM	remaining binding	100%
